The values below come from ChEMBL document CHEMBL1153910, “Salicylate-urea-based soluble epoxide hydrolase inhibitors with high metabolic and chemical stabilities” (Bioorg Med Chem Lett, 2009).

Molecules are shown by their SMILES. In brackets after ≈: the same amount, converted by molar mass. Activity calls are given as the source filed them. The rule behind the calls is not given here. Some results are limits rather than exact numbers.

For series [1], the target named is T1, Bifunctional epoxide hydrolase 2 (Homo sapiens, UniProt P34913).
T1 sequence (P34913 whole entry): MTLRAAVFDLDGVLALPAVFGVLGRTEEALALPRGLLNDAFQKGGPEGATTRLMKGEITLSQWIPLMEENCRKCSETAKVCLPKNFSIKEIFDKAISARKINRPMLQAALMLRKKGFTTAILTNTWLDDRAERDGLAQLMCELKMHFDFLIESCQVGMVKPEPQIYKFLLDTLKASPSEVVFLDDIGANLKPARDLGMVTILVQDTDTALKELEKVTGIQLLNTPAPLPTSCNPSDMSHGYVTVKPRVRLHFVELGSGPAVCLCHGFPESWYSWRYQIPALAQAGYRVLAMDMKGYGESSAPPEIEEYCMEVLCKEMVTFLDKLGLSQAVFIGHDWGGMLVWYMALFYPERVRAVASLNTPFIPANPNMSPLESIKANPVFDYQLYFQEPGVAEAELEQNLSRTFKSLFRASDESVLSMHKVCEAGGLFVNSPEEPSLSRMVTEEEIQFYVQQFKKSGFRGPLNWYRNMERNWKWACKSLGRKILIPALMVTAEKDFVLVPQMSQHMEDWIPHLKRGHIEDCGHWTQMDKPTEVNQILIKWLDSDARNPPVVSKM
The series is described as follows: Inhibition of human soluble epoxide hydrolase by fluorescence assay. In outline:
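Recombinant human sEH was used, with inhibition measured by a kinetic fluorescent assay and reported as IC50.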

Series [2] in a line: Octanol-water distribution coefficient, log P of the compound. The format is physicochemical. In outline:
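Partitioning was between buffer-saturated 1-octanol and 0.1 M sodium phosphate buffer, pH 7.4. Compound concentration was measured in each phase, and logP = log10([octanol]/[buffer]).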

Series [3] in a line: Solubility in 0.1 M sodium phosphate buffer at pH 7.4.
Series [4] is described as follows: Metabolic stability in human liver S9 fraction in presence of NADPH assessed as residual parent compound remaining. The format is ADME, subcellular. The procedure, abridged: (§1)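 Compounds were incubated with human liver S9 fraction, with or without NADPH. Residual parent compound is given as a percentage remaining.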
The nature of series [5]: Metabolic stability in human liver S9 fraction in absence of NADPH assessed as residual parent compound remaining. The format is ADME, subcellular. The procedure, abridged: as §1
A short description of series [6]: Chemical stability assessed as compound hydrolysis after 15 mins in 40 mM NaOH at 22 degC. Conditions: 0.25 h. The class given is physicochemical.
A short description of series [7]: Chemical stability in 40 mM NaOH at 22 degC. The format is physicochemical.
Series [8] is described as follows: AUC (0 to 24 hrs) in dog at 0.3 mg/kg, po. The class given is ADME, organism-based, Canis lupus familiaris. Particulars: plasma. Details: time < 24 hr, dose 0.3 mg/kg, route oral. The procedure, abridged: (§2)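 Dogs were dosed by oral gavage at 0.3 mg/kg in tri-olein-rich oil. Blood concentration–time profiles were followed, and pharmacokinetic parameters were derived from those profiles.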

The nature of series [9]: Cmax in dog at 0.3 mg/kg, po. The class given is ADME, organism-based, Canis lupus familiaris. Particulars: in vivo. Details: dose 0.3 mg/kg, route oral. The procedure, abridged: as §2
The nature of series [10]: Half life in dog at 0.3 mg/kg, po. The format is ADME, organism-based, Canis lupus familiaris. Details: dose 0.3 mg/kg, route oral. Particulars: in vivo. The procedure, abridged:
as §2

Series [11] in a line: Tmax in dog at 0.3 mg/kg, po. Conditions: in vivo. Details: dose 0.3 mg/kg, route oral. The format is ADME, organism-based, Canis lupus familiaris. In outline: as §2
The nature of series [12]: AUC (0 to infinity) in dog at 0.3 mg/kg, po. The class given is ADME, organism-based, Canis lupus familiaris. Details: time infinity, dose 0.3 mg/kg, route oral. Conditions: plasma. The procedure, abridged:
as §2

For series [13], the target named is Prostaglandin G/H synthase 1 (Homo sapiens) (UniProt P23219). The series is described as follows: Inhibition of COX1 at 10 uM by fluorescence assay.
Chain of Prostaglandin G/H synthase 1 (Homo sapiens) (P23219 whole entry): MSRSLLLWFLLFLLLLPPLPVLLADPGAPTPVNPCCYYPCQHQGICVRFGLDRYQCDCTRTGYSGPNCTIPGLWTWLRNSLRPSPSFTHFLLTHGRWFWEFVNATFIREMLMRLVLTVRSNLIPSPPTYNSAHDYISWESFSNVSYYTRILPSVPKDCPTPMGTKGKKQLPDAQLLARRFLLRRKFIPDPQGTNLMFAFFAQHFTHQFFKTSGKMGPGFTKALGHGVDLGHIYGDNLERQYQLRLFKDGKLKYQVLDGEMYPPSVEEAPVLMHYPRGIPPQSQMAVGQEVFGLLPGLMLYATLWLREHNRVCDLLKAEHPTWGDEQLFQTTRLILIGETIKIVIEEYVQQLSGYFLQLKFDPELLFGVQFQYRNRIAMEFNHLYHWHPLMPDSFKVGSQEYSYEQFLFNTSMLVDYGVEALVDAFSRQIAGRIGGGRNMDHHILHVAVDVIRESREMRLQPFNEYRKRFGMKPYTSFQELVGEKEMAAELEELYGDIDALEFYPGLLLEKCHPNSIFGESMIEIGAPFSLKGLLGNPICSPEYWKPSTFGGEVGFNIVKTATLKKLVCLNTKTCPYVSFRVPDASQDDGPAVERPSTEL
Series [14] can be described thus: Chemical stability assessed as compound remaining after 7 hrs in 40 mM NaOH at 22 degC. The class given is physicochemical. Particulars: read-out: Activity.
The target of series [15] is T2, Prostaglandin G/H synthase 2 (Homo sapiens) (UniProt P35354).
T2 sequence (whole entry): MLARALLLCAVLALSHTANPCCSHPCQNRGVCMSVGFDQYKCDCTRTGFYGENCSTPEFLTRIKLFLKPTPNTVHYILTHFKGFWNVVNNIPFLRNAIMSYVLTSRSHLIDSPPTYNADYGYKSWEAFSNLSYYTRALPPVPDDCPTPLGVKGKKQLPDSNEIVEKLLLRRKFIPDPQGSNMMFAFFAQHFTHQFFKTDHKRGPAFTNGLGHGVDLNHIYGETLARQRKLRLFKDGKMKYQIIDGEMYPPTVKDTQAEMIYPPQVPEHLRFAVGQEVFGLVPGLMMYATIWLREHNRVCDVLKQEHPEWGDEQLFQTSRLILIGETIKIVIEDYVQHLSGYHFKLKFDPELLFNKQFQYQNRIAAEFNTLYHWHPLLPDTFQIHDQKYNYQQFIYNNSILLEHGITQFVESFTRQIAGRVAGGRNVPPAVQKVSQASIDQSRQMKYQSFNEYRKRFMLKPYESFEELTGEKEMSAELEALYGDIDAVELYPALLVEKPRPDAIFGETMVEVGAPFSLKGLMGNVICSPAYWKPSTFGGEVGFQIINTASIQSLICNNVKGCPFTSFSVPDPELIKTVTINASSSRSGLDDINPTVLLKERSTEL
As to the kind of experiment: Inhibition of COX2 at 10 uM by fluorescence assay.

With `O=C(Nc1ccc(C(=O)O)c(O)c1)NC12CC3CC(CC(C3)C1)C2`, half-maximal inhibition in [1] (IC50) required 71 nM. In addition, in [2] (read-out: logP), the logP (in general, a log measure of how a compound divides between an organic and an aqueous phase) was 1.6. In addition, the solubility (in general, how much of the substance goes into solution per volume) in series [3] is 199000 µg/mL (≈ 602000 µM).
For the compound `COC(=O)Cc1ccc(NC(=O)NC23CC4CC(CC(C4)C2)C3)cc1`, the midpoint of inhibition in series [1], the IC50, lay at 4 nM.
As for `COC(=O)CCCc1ccc(NC(=O)NC23CC4CC(CC(C4)C2)C3)cc1`, the IC50 (usually the concentration that inhibits the measured activity by half) in series [1] was found to be 3.1 nM.
Take `CC(=O)Oc1ccc(NC(=O)NC23CC4CC(CC(C4)C2)C3)cc1`: the Stability in [4] is reported as under 0.1%; in series [5], under 0.1%; in [6] it was “Unstable”. This compound returned an IC50 in series [1] of 3.9 nM.
`O=C(Nc1cccc(C(=O)N2CCC(N3CCOCC3)CC2)c1)NC12CC3CC(CC(C3)C1)C2`: the IC50 in [1] came to 29 nM.
Still for that read-out and setting: the figure for `COc1cccc(NC(=O)NC23CC4CC(CC(C4)C2)C3)c1` is 4.7 nM.
As for `COC(=O)c1ccc(NC(=O)NC23CC4CC(CC(C4)C2)C3)cc1`, the Stability is 95% in series [4] and 97% in [5]. For the same compound, the half-life (in general, how long it takes for the measured level to halve) in series [7] was 2 h. Besides, the half-maximal inhibitory concentration (IC50) in series [1] was determined as 4.1 nM. Further, in series [2], the lipophilicity (logP) was over 3.9. In addition, the solubility in [3] turned out to be 400 µg/mL (≈ 1220 µM).
As to `O=C(O)CCc1ccc(NC(=O)NC23CC4CC(CC(C4)C2)C3)cc1`, the IC50 in series [1] stood at 126 nM.
The compound `O=C(Nc1ccc(O)cc1)NC12CC3CC(CC(C3)C1)C2` gave an IC50 in series [1] of 24 nM.
In [1], `COc1ccccc1NC(=O)NC12CC3CC(CC(C3)C1)C2` gave a half-inhibitory concentration (IC50) of 8540 nM.
For `O=C(Nc1ccc(C(=O)O)cc1)NC12CC3CC(CC(C3)C1)C2`, the IC50 in series [1] was 1410 nM.
In the case of `O=C(O)CCCCCCCCCCCNC(=O)NC12CC3CC(CC(C3)C1)C2`, the area under the curve AUC(0-t) – broadly, the area under the concentration-time curve up to a stated or last time point – at 24 h in series [8] is 0.0522 µM·h. The highest level in [9] (Cmax) was 18 nM. The compound further showed a half-life in [10] of 2.9 h. Besides, in series [11], the Tmax (usually the time from dosing to the highest level) turned out to be 0.5 h. Also, the AUC(0-inf) – broadly, total exposure, with the tail of the curve extrapolated – in series [12] amounted to 0.0524 µM·h.
Turning to `CCOCCOCCOc1cccc(NC(=O)NC23CC4CC(CC(C4)C2)C3)c1`, the Stability in [4] worked out at 56%.
In series [1], `O=C(Nc1cccc(O)c1)NC12CC3CC(CC(C3)C1)C2` showed a half-inhibitory concentration (IC50) of 28 nM.
In the case of `O=C(Nc1cccc(C(=O)N2CCOCC2)c1)NC12CC3CC(CC(C3)C1)C2`, the IC50 in series [1] is 25 nM.
On to `COC(=O)c1ccc(NC(=O)NC23CC4CC(CC(C4)C2)C3)cc1O`, for which, in series [8], the AUC(0-t) at 24 h came to 0.189 µM·h. Also, the values for the Stability in [4] and in [5] were 89% and 93%, respectively. The compound further came in with an IC50 in series [1] of 2.8 nM. For the same compound, the outcome in series [13] and in series [15] was inactive. In addition, the logP in series [2] was over 4.1. In addition, in series [9], the concentration peaked (Cmax) at 45 nM. In [10], this compound gave a half-life of 7.9 h. Also, in series [11], the time to peak (Tmax) came out at 1 h. In addition, the remaining at 7 h in [14] was 80%. The solubility in series [3] is 200 µg/mL (≈ 581 µM). In series [12], this compound had an AUC(0-inf) of 0.209 µM·h.
In series [1], `COc1ccc(NC(=O)NC23CC4CC(CC(C4)C2)C3)cc1` registered an IC50 of 14 nM.
For `O=C(Nc1ccccc1O)NC12CC3CC(CC(C3)C1)C2`, the half-maximal inhibitory concentration (IC50) in series [1] was determined as 139 nM.
As for `COC(=O)c1cc(NC(=O)NC23CC4CC(CC(C4)C2)C3)ccc1O`, the Stability in [4] turned out to be 51%; in series [5], 46%. Moreover, in [1], half-maximal inhibition (IC50) required 12 nM.
In turn, `O=C(Nc1cccc(OC(=O)c2ccccc2)c1)NC12CC3CC(CC(C3)C1)C2` registered a concentration for half-maximal inhibition (IC50) in series [1] of 5.1 nM.
On the same count and under the same terms, the figure for `COC(=O)CCc1ccc(NC(=O)NC23CC4CC(CC(C4)C2)C3)cc1` is 2.2 nM; for `O=C(O)CCCc1ccc(NC(=O)NC23CC4CC(CC(C4)C2)C3)cc1` it is 19.9 nM.
The same measure, in the same setting: the figure for `O=C(Nc1ccc(O)c(C(=O)O)c1)NC12CC3CC(CC(C3)C1)C2` is 116 nM.
With `O=C(Nc1ccc(OC(=O)c2ccccc2)cc1)NC12CC3CC(CC(C3)C1)C2`, the Stability in series [4] was 31%; in series [5] it was 32%; in series [6], “Unstable”. This compound also came in with an IC50 in series [1] of 11 nM.
`O=C(Nc1ccccc1)NC12CC3CC(CC(C3)C1)C2` returned a 50% inhibitory concentration (IC50) in [1] of 17 nM.
Compound `CN1CCN(C(=O)c2cccc(NC(=O)NC34CC5CC(CC(C5)C3)C4)c2)CC1` displayed an IC50 in series [1] of 35 nM.
For `O=C(O)Cc1ccc(NC(=O)NC23CC4CC(CC(C4)C2)C3)cc1`, in [1], half-maximal inhibition (IC50) required 392 nM.
Consider `COC(=O)c1cccc(NC(=O)NC23CC4CC(CC(C4)C2)C3)c1`, for which, in [1], the 50% inhibitory concentration (IC50) came out at 14 nM.
On the same count and under the same terms, the same measure for `CC(=O)Oc1cccc(NC(=O)NC23CC4CC(CC(C4)C2)C3)c1`: 5.8 nM.
With `O=C(Nc1cccc(C(=O)O)c1)NC12CC3CC(CC(C3)C1)C2`, the midpoint of inhibition in [1], the IC50, lay at 365 nM.
